Measurements as given in ChEMBL document CHEMBL2390926, “Identification of novel FLT3 kinase inhibitors” (Eur J Med Chem, 2013).
The source made the active and inactive calls. No cut-off for these calls is given here.

Target: Tyrosine-protein kinase Yes (Homo sapiens) (UniProt P07947)
Assay: Inhibition of YES (unknown origin) transfected in mouse Ba/F3 cells at 1 uM after 24 hrs
Format: cell-based
Details: BaF3

Chain of Tyrosine-protein kinase Yes (Homo sapiens) (P07947 2-543 limits assumed): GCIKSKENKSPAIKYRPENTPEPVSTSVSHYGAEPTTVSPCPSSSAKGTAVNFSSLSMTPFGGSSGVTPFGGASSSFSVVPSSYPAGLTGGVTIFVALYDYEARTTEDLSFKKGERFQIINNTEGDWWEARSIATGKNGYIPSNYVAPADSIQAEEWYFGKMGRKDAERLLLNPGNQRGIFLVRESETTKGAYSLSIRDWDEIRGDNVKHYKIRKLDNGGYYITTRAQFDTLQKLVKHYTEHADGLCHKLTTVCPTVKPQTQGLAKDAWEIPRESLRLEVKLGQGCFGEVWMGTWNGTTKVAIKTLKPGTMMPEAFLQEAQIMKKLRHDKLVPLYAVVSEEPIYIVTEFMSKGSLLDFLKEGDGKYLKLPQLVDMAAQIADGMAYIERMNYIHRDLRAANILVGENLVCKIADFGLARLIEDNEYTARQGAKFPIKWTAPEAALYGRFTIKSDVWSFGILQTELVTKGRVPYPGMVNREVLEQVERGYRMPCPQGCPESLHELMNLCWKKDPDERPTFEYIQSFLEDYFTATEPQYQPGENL

inhibition | SMILES
inactive | COc1ccc(C(=O)Nc2cc(-c3ccccc3)[nH]n2)cc1
inactive | Cc1ccc(-c2cc(NC(=O)c3ccc(F)cc3)[nH]n2)cc1
inactive | Cc1cccc(C(=O)Nc2cc(-c3ccc(F)cc3)n[nH]2)c1

Target: NT-3 growth factor receptor (Homo sapiens) (UniProt Q16288)
Assay: Inhibition of NTRK3 (unknown origin) transfected in mouse Ba/F3 cells at 1 uM after 24 hrs
Format: cell-based
Details: BaF3

Chain of NT-3 growth factor receptor (Homo sapiens) (Q16288 32-839 limits assumed): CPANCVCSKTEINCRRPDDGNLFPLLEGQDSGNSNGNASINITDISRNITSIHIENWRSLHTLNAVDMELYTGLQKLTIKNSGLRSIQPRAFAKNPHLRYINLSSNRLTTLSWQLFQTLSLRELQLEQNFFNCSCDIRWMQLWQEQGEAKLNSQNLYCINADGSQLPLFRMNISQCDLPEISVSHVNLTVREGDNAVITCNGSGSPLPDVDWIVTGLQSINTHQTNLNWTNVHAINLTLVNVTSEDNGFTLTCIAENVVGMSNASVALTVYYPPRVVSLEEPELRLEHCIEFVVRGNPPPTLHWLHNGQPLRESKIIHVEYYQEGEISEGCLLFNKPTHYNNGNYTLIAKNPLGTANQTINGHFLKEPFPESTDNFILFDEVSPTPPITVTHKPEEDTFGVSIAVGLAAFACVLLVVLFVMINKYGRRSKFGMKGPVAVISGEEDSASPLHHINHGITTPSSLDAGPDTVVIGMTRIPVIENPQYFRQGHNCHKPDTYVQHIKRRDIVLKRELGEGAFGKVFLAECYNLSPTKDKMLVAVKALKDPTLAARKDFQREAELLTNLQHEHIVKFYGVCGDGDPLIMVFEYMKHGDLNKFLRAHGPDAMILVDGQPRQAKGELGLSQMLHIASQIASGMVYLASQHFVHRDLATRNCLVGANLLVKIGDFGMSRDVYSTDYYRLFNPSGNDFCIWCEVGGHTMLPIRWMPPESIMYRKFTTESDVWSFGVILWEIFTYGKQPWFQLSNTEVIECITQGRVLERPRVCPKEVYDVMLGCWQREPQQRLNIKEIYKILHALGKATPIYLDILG

inhibition | SMILES
inactive | COc1ccc(C(=O)Nc2cc(-c3ccccc3)[nH]n2)cc1
inactive | Cc1ccc(-c2cc(NC(=O)c3ccc(F)cc3)[nH]n2)cc1
inactive | Cc1cccc(C(=O)Nc2cc(-c3ccc(F)cc3)n[nH]2)c1

Target: T1, Megakaryocyte-associated tyrosine-protein kinase (Homo sapiens) (UniProt P42679)
T1 sequence (whole entry): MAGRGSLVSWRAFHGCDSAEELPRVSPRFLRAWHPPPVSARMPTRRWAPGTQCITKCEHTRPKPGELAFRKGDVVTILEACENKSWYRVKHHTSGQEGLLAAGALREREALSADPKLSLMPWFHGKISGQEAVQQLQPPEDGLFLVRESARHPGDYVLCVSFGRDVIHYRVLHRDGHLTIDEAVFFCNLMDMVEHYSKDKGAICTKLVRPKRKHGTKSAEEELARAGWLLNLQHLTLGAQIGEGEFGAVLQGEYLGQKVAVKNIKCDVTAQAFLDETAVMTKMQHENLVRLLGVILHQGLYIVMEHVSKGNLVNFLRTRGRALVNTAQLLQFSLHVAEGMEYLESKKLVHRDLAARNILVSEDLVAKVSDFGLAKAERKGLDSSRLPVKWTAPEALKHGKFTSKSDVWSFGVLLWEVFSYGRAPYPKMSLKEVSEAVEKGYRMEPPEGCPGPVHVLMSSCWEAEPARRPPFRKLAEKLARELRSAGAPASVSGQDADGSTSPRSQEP
Assay: Inhibition of MATK1 (unknown origin) transfected in mouse Ba/F3 cells at 1 uM after 24 hrs
Format: cell-based
Details: BaF3

inhibition | SMILES
inactive | COc1ccc(C(=O)Nc2cc(-c3ccccc3)[nH]n2)cc1
inactive | Cc1ccc(-c2cc(NC(=O)c3ccc(F)cc3)[nH]n2)cc1
inactive | Cc1cccc(C(=O)Nc2cc(-c3ccc(F)cc3)n[nH]2)c1

Target: Vascular endothelial growth factor receptor 3 (Homo sapiens) (UniProt P35916)
Assay: Inhibition of FLT4 (unknown origin) transfected in mouse Ba/F3 cells at 1 uM after 24 hrs
Format: cell-based
Details: BaF3
Outline: (§1)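 Kinase specificity panel: each Ba/F3 line transformed with one of 24 tyrosine kinases depends on that kinase to grow. Cells were given compound at 1 or 5 µM for 24 h, with DMSO as comparator. Percentage growth was read by ATP-lite luminescence and reported as mean ± SEM.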

Chain of Vascular endothelial growth factor receptor 3 (Homo sapiens) (P35916 whole entry): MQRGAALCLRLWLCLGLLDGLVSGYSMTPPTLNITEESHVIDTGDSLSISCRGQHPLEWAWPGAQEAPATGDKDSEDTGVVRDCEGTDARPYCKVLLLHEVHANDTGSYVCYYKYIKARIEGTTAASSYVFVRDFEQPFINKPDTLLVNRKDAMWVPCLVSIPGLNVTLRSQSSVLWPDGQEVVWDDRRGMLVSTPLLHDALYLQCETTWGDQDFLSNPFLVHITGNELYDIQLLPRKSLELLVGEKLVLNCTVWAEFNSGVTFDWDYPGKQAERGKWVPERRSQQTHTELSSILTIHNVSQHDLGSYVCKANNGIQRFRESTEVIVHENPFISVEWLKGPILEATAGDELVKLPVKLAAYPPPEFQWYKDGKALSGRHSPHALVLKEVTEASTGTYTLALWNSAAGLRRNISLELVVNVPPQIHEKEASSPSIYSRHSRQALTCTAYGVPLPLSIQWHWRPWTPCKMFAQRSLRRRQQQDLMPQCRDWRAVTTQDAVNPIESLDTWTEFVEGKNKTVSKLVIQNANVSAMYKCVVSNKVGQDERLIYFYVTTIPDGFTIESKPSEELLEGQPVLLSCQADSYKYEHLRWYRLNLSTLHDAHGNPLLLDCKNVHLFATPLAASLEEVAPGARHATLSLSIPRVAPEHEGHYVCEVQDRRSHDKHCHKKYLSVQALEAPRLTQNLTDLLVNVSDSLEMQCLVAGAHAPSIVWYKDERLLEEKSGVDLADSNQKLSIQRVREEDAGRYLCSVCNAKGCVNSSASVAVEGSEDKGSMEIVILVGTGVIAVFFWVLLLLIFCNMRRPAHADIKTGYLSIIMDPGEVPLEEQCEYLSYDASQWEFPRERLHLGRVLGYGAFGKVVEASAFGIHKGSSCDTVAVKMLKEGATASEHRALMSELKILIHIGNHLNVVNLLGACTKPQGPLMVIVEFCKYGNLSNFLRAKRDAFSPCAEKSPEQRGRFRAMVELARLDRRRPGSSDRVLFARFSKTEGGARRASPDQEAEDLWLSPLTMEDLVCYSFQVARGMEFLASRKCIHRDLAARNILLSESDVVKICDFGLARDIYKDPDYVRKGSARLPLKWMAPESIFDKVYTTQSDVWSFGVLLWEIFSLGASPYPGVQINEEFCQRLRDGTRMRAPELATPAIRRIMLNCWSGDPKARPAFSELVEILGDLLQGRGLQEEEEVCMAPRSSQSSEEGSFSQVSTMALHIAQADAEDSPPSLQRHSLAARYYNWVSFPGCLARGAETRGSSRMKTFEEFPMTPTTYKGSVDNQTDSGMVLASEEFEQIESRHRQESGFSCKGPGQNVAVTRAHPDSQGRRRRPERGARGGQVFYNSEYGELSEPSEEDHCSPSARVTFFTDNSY

inhibition | SMILES
inactive | COc1ccc(C(=O)Nc2cc(-c3ccccc3)[nH]n2)cc1
inactive | Cc1ccc(-c2cc(NC(=O)c3ccc(F)cc3)[nH]n2)cc1
inactive | Cc1cccc(C(=O)Nc2cc(-c3ccc(F)cc3)n[nH]2)c1

Target: T2, Ephrin type-A receptor 8 (Homo sapiens) (UniProt P29322)
T2 sequence (whole entry): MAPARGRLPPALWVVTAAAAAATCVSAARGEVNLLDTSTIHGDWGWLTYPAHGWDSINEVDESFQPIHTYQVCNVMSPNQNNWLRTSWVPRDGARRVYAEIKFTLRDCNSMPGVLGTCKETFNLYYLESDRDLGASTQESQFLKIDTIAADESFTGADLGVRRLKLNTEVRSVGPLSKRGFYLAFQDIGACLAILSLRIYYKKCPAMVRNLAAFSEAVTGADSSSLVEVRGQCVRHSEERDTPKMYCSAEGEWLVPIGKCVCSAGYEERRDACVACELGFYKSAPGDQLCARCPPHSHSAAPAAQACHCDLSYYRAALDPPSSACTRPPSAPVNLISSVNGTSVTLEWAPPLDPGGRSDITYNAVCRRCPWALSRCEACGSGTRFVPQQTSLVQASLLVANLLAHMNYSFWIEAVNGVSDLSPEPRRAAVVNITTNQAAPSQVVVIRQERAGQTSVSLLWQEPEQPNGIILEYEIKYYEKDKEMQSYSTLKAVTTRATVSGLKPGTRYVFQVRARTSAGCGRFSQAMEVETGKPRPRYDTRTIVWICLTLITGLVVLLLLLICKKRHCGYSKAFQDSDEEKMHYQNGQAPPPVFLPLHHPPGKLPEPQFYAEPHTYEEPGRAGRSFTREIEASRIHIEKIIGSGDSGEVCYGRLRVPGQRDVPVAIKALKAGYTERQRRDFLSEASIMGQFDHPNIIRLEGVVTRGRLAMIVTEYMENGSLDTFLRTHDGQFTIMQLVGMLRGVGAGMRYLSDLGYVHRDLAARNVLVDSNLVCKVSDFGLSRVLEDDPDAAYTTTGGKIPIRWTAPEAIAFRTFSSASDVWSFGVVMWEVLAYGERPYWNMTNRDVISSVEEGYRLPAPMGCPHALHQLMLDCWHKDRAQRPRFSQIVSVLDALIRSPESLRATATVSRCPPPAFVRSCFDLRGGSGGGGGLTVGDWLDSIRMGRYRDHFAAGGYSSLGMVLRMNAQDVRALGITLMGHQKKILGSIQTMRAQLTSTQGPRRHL
Assay: Inhibition of EPHA8 (unknown origin) transfected in mouse Ba/F3 cells at 1 uM after 24 hrs
Format: cell-based
Details: BaF3
Outline: as §1

inhibition | SMILES
inactive | COc1ccc(C(=O)Nc2cc(-c3ccccc3)[nH]n2)cc1
inactive | Cc1ccc(-c2cc(NC(=O)c3ccc(F)cc3)[nH]n2)cc1
inactive | Cc1cccc(C(=O)Nc2cc(-c3ccc(F)cc3)n[nH]2)c1

Target: T3, Ephrin type-A receptor 1 (Homo sapiens) (UniProt P21709)
T3 sequence (whole entry): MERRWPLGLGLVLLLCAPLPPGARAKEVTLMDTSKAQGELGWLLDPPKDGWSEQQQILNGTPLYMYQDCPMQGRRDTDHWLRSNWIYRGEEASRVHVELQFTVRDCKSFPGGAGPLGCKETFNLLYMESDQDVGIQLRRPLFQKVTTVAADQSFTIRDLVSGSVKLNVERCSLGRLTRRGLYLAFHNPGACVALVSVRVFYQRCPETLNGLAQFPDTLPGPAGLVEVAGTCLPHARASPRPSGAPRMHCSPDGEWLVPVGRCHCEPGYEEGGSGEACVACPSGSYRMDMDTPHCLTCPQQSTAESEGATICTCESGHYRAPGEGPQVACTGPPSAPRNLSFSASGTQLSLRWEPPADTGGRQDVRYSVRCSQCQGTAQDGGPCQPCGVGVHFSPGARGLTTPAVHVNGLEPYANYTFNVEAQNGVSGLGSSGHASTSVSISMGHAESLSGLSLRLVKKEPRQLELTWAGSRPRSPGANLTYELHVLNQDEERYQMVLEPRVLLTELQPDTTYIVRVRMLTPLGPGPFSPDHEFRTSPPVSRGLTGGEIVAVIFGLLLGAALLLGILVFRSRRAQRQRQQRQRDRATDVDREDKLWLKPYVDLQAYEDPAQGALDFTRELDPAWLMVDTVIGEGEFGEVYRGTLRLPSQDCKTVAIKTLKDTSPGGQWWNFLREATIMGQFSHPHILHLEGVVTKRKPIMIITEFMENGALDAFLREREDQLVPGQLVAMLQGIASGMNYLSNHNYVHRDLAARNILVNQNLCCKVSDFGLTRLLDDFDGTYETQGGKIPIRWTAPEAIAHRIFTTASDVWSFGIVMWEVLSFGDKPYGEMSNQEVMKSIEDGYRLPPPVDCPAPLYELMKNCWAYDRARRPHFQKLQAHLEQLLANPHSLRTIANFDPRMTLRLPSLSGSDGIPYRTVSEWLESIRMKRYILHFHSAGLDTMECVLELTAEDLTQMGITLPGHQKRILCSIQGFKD
Assay: Inhibition of EPHA1 (unknown origin) transfected in mouse Ba/F3 cells at 1 uM after 24 hrs
Format: cell-based
Details: BaF3
Outline: as §1

inhibition | SMILES
inactive | COc1ccc(C(=O)Nc2cc(-c3ccccc3)[nH]n2)cc1
inactive | Cc1ccc(-c2cc(NC(=O)c3ccc(F)cc3)[nH]n2)cc1
inactive | Cc1cccc(C(=O)Nc2cc(-c3ccc(F)cc3)n[nH]2)c1

Tested on: KG-1
Assay: Cytotoxicity against human KG1 cells after 72 hrs by plate reader analysis
Format: functional, cell-based
Details: KG-1, 72 h

SMILES | EC50 [µM]
COc1ccc(C(=O)Nc2cc(-c3ccccc3)[nH]n2)cc1 | 15
Cc1ccc(-c2cc(NC(=O)c3ccc(F)cc3)[nH]n2)cc1 | 28
Fc1ccc(-c2n[nH]cc2-c2ccncc2)cc1Cl | 24
Cc1ccc(-n2cnc3cc(Nc4nnc(C)c5ccccc45)ccc32)cc1 | 20
Cc1cccc(C(=O)Nc2cc(-c3ccc(F)cc3)n[nH]2)c1 | 29

Tested on: MV4-11
Assay: Cytotoxicity against human MV4-11 cells after 72 hrs by plate reader analysis
Format: functional, cell-based
Details: MV4-11, 72 h

SMILES | EC50 [nM]
COc1ccc(C(=O)Nc2cc(-c3ccccc3)[nH]n2)cc1 | 142
Cc1ccc(-c2cc(NC(=O)c3ccc(F)cc3)[nH]n2)cc1 | 2820
Fc1ccc(-c2n[nH]cc2-c2ccncc2)cc1Cl | 2760
Cc1ccc(-n2cnc3cc(Nc4nnc(C)c5ccccc45)ccc32)cc1 | 3410
Cc1cccc(C(=O)Nc2cc(-c3ccc(F)cc3)n[nH]2)c1 | 1780
